Data as given in ChEMBL document CHEMBL1149808, “Cyclic nucleotide phosphodiesterase type 4 inhibitors: evaluation of pyrazolo[1,5-a]-1,3,5-triazine ring system as an adenine bioisostere” (Eur J Med Chem, 2008).
Blank lines part the entries; values can stand above or below the compound they belong to.

Assays:
[1] = Inhibition of PDE4
How it was run: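 PDE4 from bovine aorta media layer; [³H]-cAMP hydrolysis, two-step assay, with 1 mM EGTA and cGMP 50 added to suppress PDE3, 50 mM Tris-HCl pH 7.5, 2 mM magnesium acetate, 1 mg/mL BSA, 1% DMSO. IC50 by regression over concentration-response data, mean of three runs.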

[2] = Inhibition of PDE1 at 10 uM in absence of calmodulin
[3] = Inhibition of PDE1 at 10 uM in presence of calmodulin
How it was run: (§1)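 PDE1 purified from bovine aorta media layer; two-step radioassay with [³H]-cGMP substrate in 50 mM Tris-HCl pH 7.5, 2 mM magnesium acetate, 1 mg/mL BSA. Calmodulin-activated state: 18 nM calmodulin plus 10 mM CaCl₂. Inhibitors from DMSO, 1% final. IC50 by regression from concentration-response curves, mean of three determinations.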

[4] = molecular target: T1, cGMP-dependent 3',5'-cyclic phosphodiesterase (Bos taurus) (UniProt P14099); assay: Inhibition of bovine aorta PDE2 at 10 uM in absence of cGMP
T1 sequence (whole entry): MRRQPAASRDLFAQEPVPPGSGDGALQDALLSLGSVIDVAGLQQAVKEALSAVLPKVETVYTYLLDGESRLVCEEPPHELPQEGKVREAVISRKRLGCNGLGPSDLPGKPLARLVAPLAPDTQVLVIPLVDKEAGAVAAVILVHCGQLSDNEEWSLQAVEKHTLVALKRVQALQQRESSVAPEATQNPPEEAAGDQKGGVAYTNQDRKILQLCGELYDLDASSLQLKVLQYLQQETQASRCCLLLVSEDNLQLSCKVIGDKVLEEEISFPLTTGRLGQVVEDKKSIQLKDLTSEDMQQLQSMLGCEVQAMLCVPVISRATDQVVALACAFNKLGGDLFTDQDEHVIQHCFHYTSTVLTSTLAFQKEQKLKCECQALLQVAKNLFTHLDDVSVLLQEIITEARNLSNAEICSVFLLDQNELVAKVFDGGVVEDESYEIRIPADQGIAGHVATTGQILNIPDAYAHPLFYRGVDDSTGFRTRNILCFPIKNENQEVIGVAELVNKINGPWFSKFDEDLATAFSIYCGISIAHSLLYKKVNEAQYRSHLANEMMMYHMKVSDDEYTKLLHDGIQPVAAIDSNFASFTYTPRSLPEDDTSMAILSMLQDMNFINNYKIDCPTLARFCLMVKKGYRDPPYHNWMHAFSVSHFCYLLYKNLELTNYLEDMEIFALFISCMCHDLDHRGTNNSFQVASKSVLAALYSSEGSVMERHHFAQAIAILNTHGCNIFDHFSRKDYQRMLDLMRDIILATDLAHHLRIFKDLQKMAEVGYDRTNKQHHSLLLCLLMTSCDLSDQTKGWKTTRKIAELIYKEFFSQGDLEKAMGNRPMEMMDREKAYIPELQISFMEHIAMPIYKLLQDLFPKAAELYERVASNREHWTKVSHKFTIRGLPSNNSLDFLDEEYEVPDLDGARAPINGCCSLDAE

[5] = molecular target: T1, cGMP-dependent 3',5'-cyclic phosphodiesterase (Bos taurus); assay: Inhibition of bovine aorta PDE2 at 10 uM in presence of cGMP
How it was run: (§2)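 PDE2 isolated from cultured bovine aortic endothelial cells; two-step assay using [³H]-cAMP plus 1 mM EGTA in 50 mM Tris-HCl pH 7.5, 2 mM magnesium acetate, 1 mg/mL BSA; activated state with 5 cGMP. DMSO 1% final; IC50 by regression from concentration-response curves, three determinations.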

[6] = Inhibition of PDE3 at 10 uM
How it was run: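 Bovine aortic media PDE3, two-step assay with [³H]-cAMP plus 1 mM EGTA in Tris-HCl 50 mM pH 7.5, 2 mM Mg acetate, BSA 1 mg/mL; rolipram 50 present to block PDE4 contamination. DMSO 1% final.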

[7] = Inhibition of PDE5 at 10 uM
How it was run: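 Bovine aortic media PDE5 measured as [³H]-cGMP hydrolysis in two-step assay with 1 mM EGTA, 50 mM Tris-HCl pH 7.5, 2 mM magnesium acetate, 1 mg/mL BSA; inhibitor in DMSO, 1% final.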

PBMC = assay: Antiinflammatory activity in human PBMC assessed as inhibition of LPS-stimulated TNFalpha release after 24 hrs by trypan blue exclusion test; format: functional, cell-based; conditions: in the assay text read “ELISA” for “trypan blue exclusion test”
How it was run: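 Human PBMCs from density-gradient interface, washed in HBSS-CMF, 2 × 10⁶ cells/mL, exposed to drug 10^-8 to 10^-5 M with or without Salmonella abortus equi LPS, 24 h, 37 °C, 5% CO₂. Supernatants stored at -80 °C, then TNFα measured by two-site ELISA (OD 450 nm, o-phenylenediamine), interpolated on standard curve by four-parameter logistics; viability by Trypan blue exclusion.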

[8] = Inhibition of PDE1 in presence of calmodulin; how it was run: as §1
[9] = molecular target: T2, cGMP-dependent 3',5'-cyclic phosphodiesterase (Bos taurus, UniProt P14099); assay: Inhibition of bovine aorta PDE2 in presence of cGMP; how it was run: as §2
T2 sequence (P14099 whole entry): T1 sequence (whole entry)

SMILES: CNc1nc(C)nc2c(Cc3ccoc3)cnn12
IC50 [1]: 78 nM

SMILES: CNc1nc(C)nc2c(-c3cccc([N+](=O)[O-])c3)cnn12
IC50 [1]: 1200 nM

SMILES: CCCc1nc(NC)n2ncc(Cc3ccccc3OC)c2n1
IC50 [1]: 13 nM
inhibition [2]: 27%
inhibition [3]: 35%
inhibition [4]: 19%
inhibition [5]: 31%
inhibition [6]: 16%
inhibition [7]: 38%
Activity (PBMC): Dose-dependent effect

SMILES: CCCc1nc(NC)c2ncn(Cc3ccccc3OC)c2n1
IC50 [1]: 7 nM

SMILES: CNc1nc(C(F)(F)F)nc2c(Cc3ccccc3OC)cnn12
IC50 [1]: 11 nM
inhibition [2]: 20%
inhibition [4]: 16%
inhibition [6]: 24%
inhibition [7]: 74%
Activity (PBMC): Dose-dependent effect

SMILES: CCCc1nc(NC)c2ncn(Cc3ccccc3)c2n1
IC50 [1]: 88 nM

SMILES: CCC(O)c1cnn2c(NC)nc(C)nc12 (stereo not given)
IC50 [1]: 4800 nM

SMILES: CNc1nc(C(F)(F)F)nc2c1ncn2Cc1ccccc1OC
IC50 [1]: 1.4 nM

SMILES: CNc1nc(C)nc2c(-c3cccs3)cnn12
IC50 [1]: 2400 nM

SMILES: CC#Cc1cnn2c(NC)nc(C)nc12
IC50 [1]: 6400 nM

SMILES: CNc1nc(C)nc2c(Cc3cccs3)cnn12
IC50 [1]: 70 nM

SMILES: CCCC#Cc1cnn2c(NC)nc(C)nc12
IC50 [1]: 410 nM

SMILES: CNc1nc(C)nc2c1ncn2Cc1ccccc1OC
IC50 [1]: 61 nM

SMILES: CNc1nc(C(F)(F)F)nc2c(Cc3ccccc3)cnn12
IC50 [1]: 77 nM
Activity (PBMC): Dose-dependent effect

SMILES: CCCc1nc(NC)n2ncc(Cc3ccccc3)c2n1
IC50 [1]: 48 nM
inhibition [2]: 24%
inhibition [3]: 25%
inhibition [4]: 20%
inhibition [5]: 20%
inhibition [6]: 10%
inhibition [7]: 16%

SMILES: CNc1nc(C)nc2c(Cc3ccco3)cnn12
IC50 [1]: 100 nM

SMILES: CNc1nc(C)nc2c1ncn2Cc1ccccc1
IC50 [1]: 280 nM

SMILES: CNc1nc(C)nc2c(C(=O)c3ccccc3)cnn12
IC50 [1]: 120 nM
inhibition [2]: 16%
inhibition [3]: 29%
inhibition [4]: 15%
inhibition [5]: 17%
inhibition [6]: 11%
inhibition [7]: 8%

SMILES: CNc1nc(C)nc2c(-c3cccc(C(F)(F)F)c3)cnn12
IC50 [1]: 130 nM

Continued, values first:

IC50 [1]: 98 nM
inhibition [2]: 37%
inhibition [4]: 19%
inhibition [6]: 8.6%
inhibition [7]: 33%
IC50 [8]: 14000 nM
IC50 [9]: 56000 nM
SMILES: CNc1nc(C)nc2c(Cc3ccccc3)cnn12

IC50 [1]: 270 nM
SMILES: CNc1nc(C)nc2c(Cc3ccc4ccccc4c3)cnn12

IC50 [1]: 270 nM
inhibition [2]: 21%
inhibition [3]: 20%
inhibition [4]: 3.6%
inhibition [5]: 11%
inhibition [6]: 2.7%
inhibition [7]: 11%
SMILES: CNc1nc(C)nc2c(-c3ccccc3)cnn12

IC50 [1]: 2900 nM
SMILES: CNc1nc(C)nc2c(-c3ccccc3Cl)cnn12

IC50 [1]: 3500 nM
SMILES: CNc1nc(C)nc2c(-c3cc4ccccc4s3)cnn12

IC50 [1]: 6200 nM
SMILES: CNc1nc(C)nc2c(-c3cc4ccccc4o3)cnn12

IC50 [1]: 210 nM
SMILES: CNc1nc(C)nc2c(-c3cccc4ccccc34)cnn12

IC50 [1]: 3100 nM
SMILES: CNc1nc(C)nc2c(-c3ccco3)cnn12

IC50 [1]: 540 nM
SMILES: CNc1nc(C)nc2c(-c3cccc(C(C)=O)c3)cnn12
